{"source": "ChEMBL document CHEMBL5678798", "about": "(Clin Cancer Res, 2009)", "key": {"[1]": {"molecular_target": "Tyrosine-protein kinase Fyn (Homo sapiens, UniProt P06241)", "assay": "Inhibition of FYN (unknown origin)"}, "COLO 205 [2]": {"system": "COLO 205", "assay": "Induction of cell cycle arrest in human COLO 205 cells assessed as increase in cells accumulation at G1 phase at 0.03 to 10 uM incubated for 24 to 48 hrs by propidium iodide staining based flow cytometric analysis", "type": "functional", "details": "dose 0.03-10 µM, time lower 24.0 hrs, time upper […]", "how_it_was_run": "(§1)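 COLO 205, MCF-7 or NCI-H929 cells seeded in 96-well plates overnight at 37°C, then exposed to DMSO or increasing compound concentrations for 24 or 48 h. Fixed and stained with propidium iodide (Vindelov method), then analysed by flow cytometry for sub-G1, G1, S and G2-M fractions. Experiment repeated twice.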"}, "MCF7": {"system": "MCF7", "assay": "Induction of cell cycle arrest in human MCF7 cells assessed as cells accumulation at G1 phase at 1 umol/L incubated for 48 hrs by propidium iodide staining based flow cytometric analysis (reference value: 67%)", "type": "functional", "details": "dose 1 µmol/L, at 1 µM", "how_it_was_run": "as §1"}, "[3]": {"molecular_target": "Protein-tyrosine kinase 2-beta (Homo sapiens) (UniProt Q14289)", "assay": "Inhibition of N-Terminal His6-tagged recombinant full-length human Pyk2 expressed in baculovirus infected Sf21 cells at 0.3 uM by filter binding assay relative to control", "how_it_was_run": "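KinaseProfiler panel of 233 kinases: radiometric filter-binding activity assays with compound at 0.3 or 3 µmol/L. Read-out is percent inhibition.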"}, "[4]": {"molecular_target": "Protein kinase C theta type (Homo sapiens, UniProt Q04759)", "sequence (Q04759 whole entry)": "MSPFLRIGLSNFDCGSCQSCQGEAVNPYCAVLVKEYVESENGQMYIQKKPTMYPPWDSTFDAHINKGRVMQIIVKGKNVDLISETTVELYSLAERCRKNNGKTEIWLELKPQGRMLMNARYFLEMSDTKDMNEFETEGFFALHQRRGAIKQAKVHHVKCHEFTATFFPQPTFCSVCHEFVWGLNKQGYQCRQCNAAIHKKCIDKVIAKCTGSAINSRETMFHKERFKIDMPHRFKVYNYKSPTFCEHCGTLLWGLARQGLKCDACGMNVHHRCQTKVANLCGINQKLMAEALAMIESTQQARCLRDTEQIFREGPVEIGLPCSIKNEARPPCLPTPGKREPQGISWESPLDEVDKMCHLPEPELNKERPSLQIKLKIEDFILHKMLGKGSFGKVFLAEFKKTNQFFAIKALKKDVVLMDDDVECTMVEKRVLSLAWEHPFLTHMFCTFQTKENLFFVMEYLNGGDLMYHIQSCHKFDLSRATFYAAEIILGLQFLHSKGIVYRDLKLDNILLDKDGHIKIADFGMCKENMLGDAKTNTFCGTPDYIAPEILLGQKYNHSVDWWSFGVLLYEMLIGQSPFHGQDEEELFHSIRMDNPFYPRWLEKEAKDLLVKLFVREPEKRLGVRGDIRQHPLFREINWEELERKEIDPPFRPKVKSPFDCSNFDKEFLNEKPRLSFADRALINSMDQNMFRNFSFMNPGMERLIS", "assay": "Inhibition of PKCtheta (unknown origin)"}, "[5]": {"molecular_target": "Serine/threonine-protein kinase PLK3 (Homo sapiens) (UniProt Q9H4B4)", "assay": "Inhibition of N-terminal His6-tagged recombinant human Plk3 (19 to 301 residues) expressed in baculovirus infected Sf21 cells at 0.3 uM by filter binding assay relative to control"}, "[6]": {"assay": "Antiproliferative activity against human RDES cells assessed as reduction in cell viability after 72 hrs by CellTiter-Glo assay", "type": "functional, cell-based", "details": "RD-ES", "how_it_was_run": "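Cells seeded in 96-well plates, left overnight at 37°C, then exposed to a range of test concentrations for 72 h. Viability read by CellTiter-Glo luminescence; IC50 from four-parameter curve fit. Lines kept at 37°C, 5% CO2, in recommended growth medium.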"}, "[7]": {"molecular_target": "Activin receptor type-1B (Homo sapiens) (UniProt P36896)", "assay": "Inhibition of N-terminal GST-tagged recombinant human ALK4 (150 to end residues) expressed in baculovirus infected Sf21 cells at 3 uM by filter binding assay relative to control", "how_it_was_run": "(§2)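 Outsourced single-concentration screen in a commercial panel of 233 protein kinases, run as radiometric filter-binding activity assays. Test agent was tested at 0.3 or 3 µmol/L, as given in each line, from a 10 mmol/L DMSO stock. Activity is expressed as percent inhibition relative to control.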"}, "Aurora kinase A": {"molecular_target": "Aurora kinase A (Homo sapiens, UniProt O14965)", "assay": "Inhibition of Aurora A (unknown origin)", "how_it_was_run": "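In-house kinase panel assay with conditions developed and optimized for this kinase. Aurora A was assayed in the presence of its accessory protein TPX2. IC50 was determined.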"}, "[8]": {"molecular_target": "Tyrosine-protein kinase receptor UFO (Homo sapiens) (UniProt P30530)", "assay": "Inhibition of N-terminal His6-tagged recombinant human Axl (473 to end residues) expressed in Sf21 cells at 3 uM by filter binding assay relative to control"}, "[9]": {"assay": "Toxicity in nu/nu CD-1 mouse implanted with mouse NIH-3T3/LISN cells assessed as reduction in body weight at 30 mg/kg, po administered twice daily for 5 to 21 days relative to control", "type": "organism-based", "parameters": "scale not given: the % may be the effect or the level left", "details": "in vivo, time 5-21 day"}, "Rattus norvegicus": {"species_on_record": "Rattus norvegicus", "assay": "Inhibition of recombinant rat AMPK at 0.3 uM by filter binding assay relative to control"}, "[10]": {"molecular_target": "MAP kinase-interacting serine/threonine-protein kinase 2 (Homo sapiens) (UniProt Q9HBH9)", "sequence (Q9HBH9 whole entry, looked up)": "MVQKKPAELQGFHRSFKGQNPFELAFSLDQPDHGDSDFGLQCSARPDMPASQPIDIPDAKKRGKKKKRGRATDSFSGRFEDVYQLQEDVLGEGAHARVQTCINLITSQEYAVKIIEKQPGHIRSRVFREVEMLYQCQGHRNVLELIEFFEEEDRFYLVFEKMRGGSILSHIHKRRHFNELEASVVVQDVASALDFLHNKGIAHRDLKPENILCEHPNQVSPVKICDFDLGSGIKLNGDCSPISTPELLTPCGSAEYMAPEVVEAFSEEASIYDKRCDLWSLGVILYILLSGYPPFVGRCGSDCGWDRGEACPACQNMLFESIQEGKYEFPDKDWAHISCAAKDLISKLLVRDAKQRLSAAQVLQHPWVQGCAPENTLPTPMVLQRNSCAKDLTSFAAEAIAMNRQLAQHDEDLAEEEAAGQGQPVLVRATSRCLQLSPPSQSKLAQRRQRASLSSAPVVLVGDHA", "assay": "Inhibition of N-terminal 6His-tagged recombinant human full-length Mnk2 expressed in baculovirus infected Sf21 cells at 3 uM by filter binding assay relative to control", "how_it_was_run": "as §2"}, "Aurora kinase B": {"molecular_target": "Aurora kinase B (Homo sapiens, UniProt Q96GD4)", "assay": "Inhibition of Aurora B (unknown origin)"}, "HT-29": {"system": "HT-29", "assay": "Antitumor activity against human HT-29 cells xenografted in nu/nu CD-1 mouse assessed as reduction in tumor growth at 30 mg/kg, po for 21 days relative to control", "type": "functional", "details": "HT-29, 504 h, time 21 day, read-out: TGI", "how_it_was_run": "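Exponentially growing cells implanted s.c. in the right flank of 8–10-wk-old female athymic nu/nu CD-1 mice. At 150–200 mm3, block-randomized by tumor size into groups of eight. Oral dosing once or twice daily for 21 d; vehicle 20% sulfobutylether-β-cyclodextrin, pH 3.5. Calipers twice weekly; volume = length×width²/2. Growth inhibition = 100×[1 − treated growth/vehicle growth].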"}, "[11]": {"molecular_target": "High affinity nerve growth factor receptor (Homo sapiens, UniProt P04629)", "assay": "Inhibition of N-terminal His6-tagged recombinant human TrkA (440 to end residues) expressed in baculovirus infected Sf21 cells by filter binding assay"}, "[12]": {"molecular_target": "Mitogen-activated protein kinase 14 (Homo sapiens, UniProt Q16539)", "assay": "Inhibition of P38alpha (unknown origin)"}, "[13]": {"assay": "Inhibition of N-terminal His6-tagged recombinant full-length human CDK5/N-terminal GST-tagged recombinant full-length human p35 expressed in baculovirus infected Sf21 cells at 0.3 uM by filter binding assay relative to control", "details": "condition cancer", "how_it_was_run": "as §2"}, "[14]": {"molecular_target": "Discoidin domain-containing receptor 2 (Homo sapiens) (UniProt Q16832)", "assay": "Inhibition of N-terminal His6-tagged recombinant human DDR2 (467 to end residues) expressed in baculovirus infected Sf21 cells at 3 uM by filter binding assay relative to control"}, "[15]": {"molecular_target": "Serine/threonine-protein kinase pim-3 (Homo sapiens) (UniProt Q86V86)", "assay": "Inhibition of N-terminal 6His-tagged recombinant human Pim-3 expressed in baculovirus infected Sf21 cells at 0.3 uM by filter binding assay relative to control", "how_it_was_run": "as §2"}, "[16]": {"molecular_target": "Tyrosine-protein kinase Fer (Homo sapiens, UniProt P16591)", "sequence (P16591 whole entry)": "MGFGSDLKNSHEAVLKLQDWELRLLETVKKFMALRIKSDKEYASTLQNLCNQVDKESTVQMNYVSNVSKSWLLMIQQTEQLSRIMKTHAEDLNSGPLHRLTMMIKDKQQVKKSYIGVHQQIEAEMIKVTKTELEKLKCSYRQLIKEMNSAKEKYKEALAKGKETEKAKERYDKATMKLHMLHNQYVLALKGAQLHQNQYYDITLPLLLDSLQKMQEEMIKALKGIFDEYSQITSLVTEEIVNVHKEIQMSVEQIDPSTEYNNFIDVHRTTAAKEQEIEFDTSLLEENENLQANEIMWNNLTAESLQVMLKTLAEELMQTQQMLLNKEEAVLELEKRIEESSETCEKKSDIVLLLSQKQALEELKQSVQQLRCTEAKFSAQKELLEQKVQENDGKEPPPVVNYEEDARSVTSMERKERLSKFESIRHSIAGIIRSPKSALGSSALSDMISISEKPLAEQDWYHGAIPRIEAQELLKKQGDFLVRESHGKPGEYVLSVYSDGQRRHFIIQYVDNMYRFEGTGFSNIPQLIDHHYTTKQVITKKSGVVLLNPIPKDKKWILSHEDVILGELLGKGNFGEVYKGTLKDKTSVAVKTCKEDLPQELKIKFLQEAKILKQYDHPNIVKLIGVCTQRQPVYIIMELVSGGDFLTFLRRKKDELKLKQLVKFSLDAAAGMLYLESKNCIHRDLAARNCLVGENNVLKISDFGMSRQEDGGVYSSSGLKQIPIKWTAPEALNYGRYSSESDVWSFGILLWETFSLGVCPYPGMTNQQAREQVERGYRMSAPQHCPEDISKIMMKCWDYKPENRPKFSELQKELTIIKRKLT", "assay": "Inhibition of N-terminal His6 tagged recombinant human Fer (541 to end residues) expressed in baculovirus infected Sf21 cells by filter binding assay"}, "[17]": {"molecular_target": "Insulin receptor (Mus musculus) (UniProt P15208)", "sequence (P15208 28-748 limits assumed)": "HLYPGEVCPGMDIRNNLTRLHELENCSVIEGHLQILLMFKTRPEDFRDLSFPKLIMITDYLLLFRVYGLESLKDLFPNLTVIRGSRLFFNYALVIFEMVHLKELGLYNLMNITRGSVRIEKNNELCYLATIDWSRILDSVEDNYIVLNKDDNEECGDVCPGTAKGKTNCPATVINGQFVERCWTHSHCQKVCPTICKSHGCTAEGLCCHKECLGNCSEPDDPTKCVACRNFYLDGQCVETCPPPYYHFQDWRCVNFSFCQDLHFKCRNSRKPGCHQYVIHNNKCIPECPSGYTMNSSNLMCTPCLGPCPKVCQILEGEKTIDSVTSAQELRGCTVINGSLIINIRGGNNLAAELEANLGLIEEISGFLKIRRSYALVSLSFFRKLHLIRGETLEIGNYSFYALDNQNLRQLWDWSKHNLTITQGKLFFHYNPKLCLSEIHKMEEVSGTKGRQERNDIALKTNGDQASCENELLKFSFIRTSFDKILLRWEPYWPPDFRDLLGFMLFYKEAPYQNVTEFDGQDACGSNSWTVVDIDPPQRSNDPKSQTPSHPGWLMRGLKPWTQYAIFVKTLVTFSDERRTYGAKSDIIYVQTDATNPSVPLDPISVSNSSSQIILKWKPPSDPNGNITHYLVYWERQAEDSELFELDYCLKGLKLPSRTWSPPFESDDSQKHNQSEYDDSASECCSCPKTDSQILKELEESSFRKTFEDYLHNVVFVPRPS", "sequence (P15208 753-1372 limits assumed)": "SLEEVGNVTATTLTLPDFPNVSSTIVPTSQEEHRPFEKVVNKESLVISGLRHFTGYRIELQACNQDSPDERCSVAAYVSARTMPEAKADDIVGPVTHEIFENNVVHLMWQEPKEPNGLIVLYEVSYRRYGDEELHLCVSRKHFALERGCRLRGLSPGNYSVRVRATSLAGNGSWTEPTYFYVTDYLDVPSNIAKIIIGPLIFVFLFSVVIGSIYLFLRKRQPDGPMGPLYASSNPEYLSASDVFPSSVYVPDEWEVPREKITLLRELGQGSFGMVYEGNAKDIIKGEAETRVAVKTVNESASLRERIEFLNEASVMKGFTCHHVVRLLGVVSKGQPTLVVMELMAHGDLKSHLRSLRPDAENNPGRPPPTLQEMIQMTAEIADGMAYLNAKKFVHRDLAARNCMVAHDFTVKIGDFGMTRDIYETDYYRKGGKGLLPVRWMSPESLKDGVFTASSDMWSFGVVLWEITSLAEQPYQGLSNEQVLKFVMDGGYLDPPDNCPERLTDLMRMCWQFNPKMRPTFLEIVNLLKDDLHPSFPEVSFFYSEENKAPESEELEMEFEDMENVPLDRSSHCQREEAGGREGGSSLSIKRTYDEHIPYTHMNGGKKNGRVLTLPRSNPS", "details": "CD-1, dose 30.0 mg/kg, route po, time 21.0 day"}, "[18]": {"molecular_target": "Tyrosine-protein kinase ABL2 (Homo sapiens) (UniProt P42684)", "sequence (P42684 whole entry)": "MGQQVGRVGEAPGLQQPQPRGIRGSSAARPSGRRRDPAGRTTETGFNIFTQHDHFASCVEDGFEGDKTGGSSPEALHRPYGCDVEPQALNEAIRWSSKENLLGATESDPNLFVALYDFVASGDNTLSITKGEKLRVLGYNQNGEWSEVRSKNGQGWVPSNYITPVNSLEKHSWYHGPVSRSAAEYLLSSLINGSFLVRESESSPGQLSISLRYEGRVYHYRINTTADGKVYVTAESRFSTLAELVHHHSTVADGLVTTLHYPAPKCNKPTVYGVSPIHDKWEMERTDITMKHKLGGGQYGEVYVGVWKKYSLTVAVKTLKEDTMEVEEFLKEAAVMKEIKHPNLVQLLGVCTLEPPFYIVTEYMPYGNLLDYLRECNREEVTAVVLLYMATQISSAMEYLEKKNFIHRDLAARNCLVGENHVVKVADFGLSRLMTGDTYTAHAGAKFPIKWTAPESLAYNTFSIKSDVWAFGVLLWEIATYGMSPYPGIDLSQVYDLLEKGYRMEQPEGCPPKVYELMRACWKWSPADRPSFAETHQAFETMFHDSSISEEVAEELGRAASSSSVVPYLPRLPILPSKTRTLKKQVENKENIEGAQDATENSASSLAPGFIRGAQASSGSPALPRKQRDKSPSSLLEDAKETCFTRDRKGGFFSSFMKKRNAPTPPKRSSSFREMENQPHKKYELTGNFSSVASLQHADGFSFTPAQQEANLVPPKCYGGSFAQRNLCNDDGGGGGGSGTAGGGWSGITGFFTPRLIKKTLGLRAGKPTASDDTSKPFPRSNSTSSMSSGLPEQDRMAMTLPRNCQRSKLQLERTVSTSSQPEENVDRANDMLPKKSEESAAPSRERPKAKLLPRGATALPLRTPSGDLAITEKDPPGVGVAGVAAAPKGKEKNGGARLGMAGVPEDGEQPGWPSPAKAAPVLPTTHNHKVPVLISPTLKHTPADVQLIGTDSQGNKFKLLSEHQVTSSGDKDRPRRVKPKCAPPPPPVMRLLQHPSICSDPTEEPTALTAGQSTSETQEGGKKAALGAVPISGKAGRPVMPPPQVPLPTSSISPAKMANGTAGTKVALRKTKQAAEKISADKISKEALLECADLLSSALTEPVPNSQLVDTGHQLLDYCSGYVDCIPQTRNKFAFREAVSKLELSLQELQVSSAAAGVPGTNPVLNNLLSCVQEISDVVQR", "assay": "Inhibition of N-terminal His6-tagged recombinant human Arg (38 to end residues) expressed in baculovirus infected Sf21 cells at 3 uM by filter binding assay relative to control"}, "[19]": {"assay": "Cytotoxicity against human PREC cells assessed as growth inhibition after 72 hrs by CellTiter-Glo assay relative to control", "type": "toxicity, cell-based", "details": "read-out: GI"}, "COLO 205 [20]": {"system": "COLO 205", "assay": "Induction of cell cycle arrest in human COLO 205 cells assessed as effect on sub-2N-DNA content at 0.03 to 10 uM incubated for 24 to 48 hrs by propidium iodide staining based flow cytometric analysis", "type": "functional", "details": "dose 0.03-10 µM, time lower 24.0 hrs, time upper […]", "how_it_was_run": "as §1"}}, "note": "Activity calls are given as the source filed them. No cut-off for these calls is given here.", "data": [{"molecule": "CCc1cc(Nc2nccc(-c3c(-c4ccc(OC)c(C(=O)Nc5c(F)cccc5F)c4)nc4ccccn34)n2)c(OC)cc1N1CCC(N2CCN(S(C)(=O)=O)CC2)CC1", "values": [{"measurement": "IC50", "setting": "[1]", "value": 6.3, "unit": "µM"}, {"measurement": "Activity", "setting": "COLO 205 [2]", "value": "Active"}, {"measurement": "Activity", "setting": "MCF7", "value": 76, "unit": "%"}, {"measurement": "inhibition", "setting": "[3]", "value": 21, "unit": "%"}, {"measurement": "IC50", "setting": "[4]", "value": "> 10", "unit": "µM"}, {"measurement": "inhibition", "setting": "[5]", "value": -10, "unit": "%"}, {"measurement": "IC50", "setting": "[6]", "value": 0.062, "unit": "µM"}, {"measurement": "inhibition", "setting": "[7]", "value": -10, "unit": "%"}, {"measurement": "IC50", "setting": "Aurora kinase A", "value": "> 8", "unit": "µM"}, {"measurement": "inhibition", "setting": "[8]", "value": 1, "unit": "%"}, {"measurement": "Activity", "setting": "[9]", "value": 11, "unit": "%"}, {"measurement": "inhibition", "setting": "Rattus norvegicus", "value": 0, "unit": "%"}, {"measurement": "inhibition", "setting": "[10]", "value": 24, "unit": "%"}, {"measurement": "IC50", "setting": "Aurora kinase B", "value": 4, "unit": "µM"}, {"measurement": "inhibition in vivo at 30 mg/kg", "setting": "HT-29", "value": 47, "unit": "%"}, {"measurement": "IC50", "setting": "[11]", "value": 0.701, "unit": "µM"}, {"measurement": "IC50", "setting": "[12]", "value": 10, "unit": "µM"}, {"measurement": "inhibition at 0.3 µM", "setting": "[13]", "value": -8, "unit": "%"}, {"measurement": "inhibition", "setting": "[14]", "value": 10, "unit": "%"}, {"measurement": "inhibition", "setting": "[15]", "value": -10, "unit": "%"}, {"measurement": "IC50", "setting": "[16]", "value": 0.013, "unit": "µM"}, {"measurement": "inhibition", "setting": "[17]", "value": "inactive"}, {"measurement": "inhibition", "setting": "[18]", "value": 33, "unit": "%"}, {"measurement": "inhibition at 72 h", "setting": "[19]", "value": 45, "unit": "%"}, {"measurement": "Activity", "setting": "COLO 205 [20]", "value": "inactive"}]}]}
